# Measured values reported in ChEMBL document CHEMBL1152807 (J Med Chem, 2009).
# Active and inactive are the calls of the source. No cut-off for these calls is given here.
# Legend:
# [1] = target: Phosphodiesterase 4 (Homo sapiens, UniProt P27815+Q08499+Q07343+Q08493); experiment: Inhibition of human PDE4; type: protein assay
# Summary of the method: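 PDE4 enzyme was isolated from U937 cells, following a previously reported method.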
# [2] = test system: PBMC; experiment: Inhibition of TNFalpha production in LPS-stimulated human PBMC preincubated before LPS challenge measured after 4 hrs by enzyme immunoassay; type: functional, cell-based
# [3] = test system: Blood; experiment: Inhibition of TNFalpha production in LPS-stimulated human whole blood preincubated before LPS challenge measured after 4 hrs by enzyme immunoassay; type: functional, tissue-based
# [4] = Ratio of IC50 for TNFalpha production in LPS-stimulated human whole blood to IC50 for TNFalpha production in LPS-stimulated human PBMC; type: functional
# [5] = test system: Rattus norvegicus; experiment: Antiinflammatory activity in po dosed BN rat late airway inflammatory model assessed as inhibition of ovalbumin-induced cell infiltration in bronchoalveolar lavage fluid measured 48 hrs after ovalbumin challenge; type: functional; details: Lung
# [6] = Metabolic stability in human microsomes assessed as half life; type: ADME, Microsome
# [7] = target: T1, Cytochrome P450 1A2 (Homo sapiens, UniProt P05177); experiment: Inhibition of CYP1A2; type: ADME
# T1 sequence (P05177 whole entry): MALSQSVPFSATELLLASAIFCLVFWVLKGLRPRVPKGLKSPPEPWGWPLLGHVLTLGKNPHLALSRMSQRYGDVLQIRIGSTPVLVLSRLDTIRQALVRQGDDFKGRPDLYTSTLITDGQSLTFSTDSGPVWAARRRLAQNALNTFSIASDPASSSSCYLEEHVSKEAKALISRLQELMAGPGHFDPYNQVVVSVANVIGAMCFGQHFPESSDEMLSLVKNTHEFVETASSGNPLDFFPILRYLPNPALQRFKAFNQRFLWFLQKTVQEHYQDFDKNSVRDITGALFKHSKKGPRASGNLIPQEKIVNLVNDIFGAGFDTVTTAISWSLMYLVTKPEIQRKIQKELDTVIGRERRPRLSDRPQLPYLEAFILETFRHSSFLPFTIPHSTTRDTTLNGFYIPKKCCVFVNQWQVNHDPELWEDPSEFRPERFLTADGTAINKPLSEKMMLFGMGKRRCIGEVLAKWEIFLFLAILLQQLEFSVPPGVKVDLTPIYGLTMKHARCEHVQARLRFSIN
# [8] = target: Cytochrome P450 2C9 (Homo sapiens, UniProt P11712); experiment: Inhibition of CYP2C9; type: ADME
# [9] = target: Cytochrome P450 2C19 (Homo sapiens, UniProt P33261); experiment: Inhibition of CYP2C19; type: ADME
# [10] = target: Cytochrome P450 2D6 (Homo sapiens, UniProt P10635); experiment: Inhibition of CYP2D6; type: ADME
# [11] = target: Cytochrome P450 3A4 (Homo sapiens, UniProt P08684); experiment: Inhibition of CYP3A4; type: ADME
# [12] = Protein binding in human plasma; type: ADME, cell-free; details: read-out: PPB (converted)
# [13] = Cmax in rat at 5 mg/kg, iv; type: ADME, organism-based; parameters: dose 5 mg/kg, route intravenous; details: in vivo
# Summary of the method: (§1)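 Pharmacokinetics were determined in female rats after oral and intravenous administration.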
# [14] = AUC in rat at 5 mg/kg, iv; type: ADME, organism-based; parameters: dose 5 mg/kg, route intravenous; details: plasma; summary of the method: as §1
# [15] = Half life in rat at 5 mg/kg, iv; type: ADME, organism-based; parameters: dose 5 mg/kg, route intravenous; details: in vivo; summary of the method: as §1
# [16] = Clearance in rat at 5 mg/kg, iv; type: ADME, organism-based; parameters: dose 5 mg/kg, route intravenous; details: in vivo; summary of the method: as §1
# [17] = Volume of distribution at steady state in rat at 5 mg/kg, iv; type: ADME, organism-based; parameters: dose 5 mg/kg, route intravenous; details: in vivo, read-out: Vdss; summary of the method: as §1
# [18] = Cmax in rat at 10 mg/kg, po; type: ADME, organism-based; parameters: dose 10 mg/kg, route oral; details: in vivo; summary of the method: as §1
# [19] = AUC in rat at 10 mg/kg, po; type: ADME, organism-based; parameters: dose 10 mg/kg, route oral; details: plasma; summary of the method: as §1
# [20] = Half life in rat at 10 mg/kg, po; type: ADME, organism-based; parameters: dose 10 mg/kg, route oral; details: in vivo; summary of the method: as §1
# [21] = Oral bioavailability in rat at 10 mg/kg; type: ADME, organism-based; details: in vivo; summary of the method: as §1
# [22] = test system: Rattus norvegicus; experiment: Antiinflammatory activity in rat assessed as inhibition of LPS-induced TNFalpha production at 0.01 mg/kg, po; type: functional, organism-based; parameters: dose 0.01 mg/kg
# [23] = test system: Rattus norvegicus; experiment: Antiinflammatory activity in po dosed rat assessed as inhibition of LPS-induced TNFalpha production; type: functional
# Summary of the method: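 Rat in vivo model: rats were dosed orally and TNF-α production was induced with LPS. Inhibition of TNF-α production was measured and an ED50 was determined.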
# [24] = test system: Rattus norvegicus; experiment: Antiinflammatory activity in po dosed rat assessed as inhibition of LPS-induced neutrophilia in bronchoalveolar lavage fluid; type: functional; details: Lung
# Summary of the method: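 Rat in vivo model: rats were dosed orally and neutrophilia was induced with LPS. Neutrophils were counted in bronchoalveolar lavage fluid and an ED50 for inhibition was determined.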
# Cytochrome P450 2C9, sequence (P11712 whole entry): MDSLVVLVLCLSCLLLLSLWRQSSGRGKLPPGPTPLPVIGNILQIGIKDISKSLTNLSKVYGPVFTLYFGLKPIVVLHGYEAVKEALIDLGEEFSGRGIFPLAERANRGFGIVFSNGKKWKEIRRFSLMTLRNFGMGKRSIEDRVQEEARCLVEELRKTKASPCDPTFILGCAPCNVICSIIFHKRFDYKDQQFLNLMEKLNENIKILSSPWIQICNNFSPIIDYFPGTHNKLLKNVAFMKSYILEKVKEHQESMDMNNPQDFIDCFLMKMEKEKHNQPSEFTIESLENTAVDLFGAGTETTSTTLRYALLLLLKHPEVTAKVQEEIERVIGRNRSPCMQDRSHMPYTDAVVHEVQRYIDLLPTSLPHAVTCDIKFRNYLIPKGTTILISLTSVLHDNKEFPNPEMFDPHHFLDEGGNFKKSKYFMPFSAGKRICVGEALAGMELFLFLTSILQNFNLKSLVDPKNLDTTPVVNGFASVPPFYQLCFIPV
# Cytochrome P450 2D6, sequence (P10635 whole entry): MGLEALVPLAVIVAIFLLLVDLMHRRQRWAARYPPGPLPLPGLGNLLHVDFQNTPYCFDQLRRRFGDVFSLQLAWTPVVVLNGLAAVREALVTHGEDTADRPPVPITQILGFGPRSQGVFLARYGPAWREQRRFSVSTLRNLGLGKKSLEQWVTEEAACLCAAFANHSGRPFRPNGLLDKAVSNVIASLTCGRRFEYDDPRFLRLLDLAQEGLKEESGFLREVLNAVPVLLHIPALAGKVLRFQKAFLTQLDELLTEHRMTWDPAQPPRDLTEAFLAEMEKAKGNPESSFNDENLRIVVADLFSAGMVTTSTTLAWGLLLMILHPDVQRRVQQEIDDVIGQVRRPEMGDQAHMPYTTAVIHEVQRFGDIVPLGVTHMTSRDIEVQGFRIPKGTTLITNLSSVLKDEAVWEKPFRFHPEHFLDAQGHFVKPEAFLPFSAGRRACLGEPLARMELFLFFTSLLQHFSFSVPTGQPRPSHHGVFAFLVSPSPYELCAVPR
# Cytochrome P450 3A4, sequence (P08684 whole entry): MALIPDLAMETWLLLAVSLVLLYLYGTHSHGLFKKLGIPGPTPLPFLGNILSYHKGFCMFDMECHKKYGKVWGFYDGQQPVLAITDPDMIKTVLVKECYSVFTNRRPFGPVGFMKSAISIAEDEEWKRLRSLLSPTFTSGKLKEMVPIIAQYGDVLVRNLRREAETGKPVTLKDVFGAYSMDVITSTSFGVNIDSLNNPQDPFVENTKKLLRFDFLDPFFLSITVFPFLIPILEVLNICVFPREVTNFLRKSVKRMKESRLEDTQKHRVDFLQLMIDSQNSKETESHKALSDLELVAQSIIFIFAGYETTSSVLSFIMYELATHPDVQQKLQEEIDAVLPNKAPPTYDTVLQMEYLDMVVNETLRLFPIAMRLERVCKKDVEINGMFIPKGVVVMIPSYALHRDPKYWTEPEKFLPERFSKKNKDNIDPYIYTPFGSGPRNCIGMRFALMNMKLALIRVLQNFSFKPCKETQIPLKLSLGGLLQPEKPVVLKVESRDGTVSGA
# Cytochrome P450 2C19, sequence (P33261 whole entry): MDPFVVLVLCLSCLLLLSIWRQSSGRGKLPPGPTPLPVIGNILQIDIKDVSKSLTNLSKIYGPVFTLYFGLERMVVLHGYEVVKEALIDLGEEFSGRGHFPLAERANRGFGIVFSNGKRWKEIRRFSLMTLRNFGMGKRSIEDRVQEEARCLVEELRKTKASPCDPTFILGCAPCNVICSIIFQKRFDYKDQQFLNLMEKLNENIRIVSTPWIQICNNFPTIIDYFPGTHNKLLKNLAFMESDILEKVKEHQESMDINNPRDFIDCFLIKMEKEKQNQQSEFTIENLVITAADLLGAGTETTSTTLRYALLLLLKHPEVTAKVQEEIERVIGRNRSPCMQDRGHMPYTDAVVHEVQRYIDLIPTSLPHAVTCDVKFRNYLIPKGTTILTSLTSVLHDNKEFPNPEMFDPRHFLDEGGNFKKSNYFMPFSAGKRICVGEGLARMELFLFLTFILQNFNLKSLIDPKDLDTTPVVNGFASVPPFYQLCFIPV
Structure (SMILES),IC50 [1],IC50 [3],IC50 [2],also measured
O=C(Nc1c(Cl)cncc1Cl)c1ccc(OC(F)F)c(OCC2CC2)c1 [ROFLUMILAST],–,–,0.02 nM,ED50 [5]: 0.9 mg/kg
CCOc1cc([C@H](CS(C)(=O)=O)N2C(=O)c3cccc(NC(C)=O)c3C2=O)ccc1OC,–,–,370 nM,–
COc1ccc(C(CC#N)N2C(=O)c3ccccc3C2=O)cc1OC1CCCC1 (stereo unspecified),340 nM,–,–,–
CCOc1cc(C(CC(N)=O)N2C(=O)c3ccccc3C2=O)ccc1OC (stereo unspecified),1900 nM,10500 nM,–,–
CCOc1cc(C(CC#N)N2C(=O)c3cccc(NC(C)=O)c3C2=O)ccc1OC (racemic),130 nM,1600 nM,440 nM,–
COc1ccc(C(CS(C)(=O)=O)N2C(=O)c3ccccc3C2=O)cc1OC1CCCC1 (stereo unspecified),260 nM,–,1500 nM,–
COc1ccc(C(CC(=O)O)N2C(=O)c3ccccc3C2=O)cc1OC1CCCC1 (stereo unspecified),340 nM,–,36000 nM,–
CCOc1cc([C@@H](CC(N)=O)N2C(=O)c3cccc(NC(C)=O)c3C2=O)ccc1OC,710 nM,–,3000 nM,–
COC(=O)CC(c1ccc(OC)c(OC2CCCC2)c1)N1C(=O)c2ccccc2C1=O (stereo unspecified),1600 nM,–,1700 nM,–
CCOc1cc(C(CC(=O)OC)N2C(=O)c3ccccc3C2=O)ccc1OC (stereo unspecified),220 nM,4000 nM,–,–
CCOc1cc(C(CC#N)N2C(=O)c3ccccc3C2=O)ccc1OC (stereo unspecified),40 nM,490 nM,240 nM,–
CCOc1cc(C(CC(=O)O)N2C(=O)c3ccccc3C2=O)ccc1OC (stereo unspecified),1300 nM,–,35000 nM,–

# The next lines start with results.
IC50 [1],IC50 [3],Structure (SMILES),IC50 [2],also measured
68 nM,2400 nM,CCOc1cc(C(CS(C)(=O)=O)N2C(=O)c3cccc(C)c3C2=O)ccc1OC (racemic),270 nM,Ratio IC50 [4]: 9
120 nM,2200 nM,CCOc1cc(C(CS(C)(=O)=O)N2C(=O)c3cccc(N)c3C2=O)ccc1OC (racemic),370 nM,Ratio IC50 [4]: 6
220 nM,2500 nM,CCOc1cc(C(CS(C)(=O)=O)N2C(=O)c3ccccc3C2=O)ccc1OC (stereo unspecified),1300 nM,–
–,110 nM,CCOc1cc([C@@H](CS(C)(=O)=O)N2C(=O)c3cccc(NC(C)=O)c3C2=O)ccc1OC,77 nM,half-life [6]: > 1 h; IC50 [7]: > 10000 nM; IC50 [8]: > 10000 nM; IC50 [9]: > 10000 nM; IC50 [10]: > 10000 nM; IC50 [11]: > 10000 nM; fraction unbound [12]: 0.1; Cmax [13]: 6600 ng/mL; AUC [14]: 11000 ng·h/mL; half-life [15]: 3 h; clearance [16]: 8.33 mL/min/kg; Vd [17]: 2 L/kg; Cmax [18]: 1100 ng/mL; AUC [19]: 14000 ng·h/mL; half-life [20]: 5 h; bioavailability [21]: 64%; Activity [22]: Active; ED50 [23]: 0.03 mg/kg; ED50 [24]: 0.3 mg/kg
120 nM,1400 nM,CCOc1cc(C(CS(C)(=O)=O)N2C(=O)c3cccc(N(C)C)c3C2=O)ccc1OC (racemic),220 nM,Ratio IC50 [4]: 6
820 nM,–,CCOc1cc(C(CS(C)(=O)=O)N2C(=O)c3cccc(O)c3C2=O)ccc1OC (racemic),1470 nM,–
690 nM,–,CCOc1cc(C(CS(C)(=O)=O)N2C(=O)c3cccc(OC)c3C2=O)ccc1OC (racemic),340 nM,–
–,440 nM,CCOc1cc(C(CS(C)(=O)=O)N2C(=O)c3cccc(NC(C)=O)c3C2=O)ccc1OC (racemic),190 nM,–
